Here are results for 15 compounds from ChEMBL document CHEMBL3351553 (J Med Chem, 2014).

One experiment concerns Klebsiella pneumoniae. The experiment can be described thus: Antimicrobial activity against Klebsiella pneumoniae CKP4 incubated for 16 hrs by CLSI based method. The experiment is classed as functional. As to conditions: CKP4, 16 h.
Another experiment relates to Enterococcus faecium. The experiment can be described thus: Antimicrobial activity against Enterococcus faecium 824-05 incubated for 16 hrs by CLSI based method. The experiment is classed as functional. The note with it: 824-05, 16 h.
Experiment [1] deals with Staphylococcus aureus. Briefly: Antimicrobial activity against methicillin-resistant Staphylococcus aureus USA300 NRS384 incubated for 16 hrs by CLSI based method. The experiment is classed as functional. As to conditions: USA300 NRS384, 16 h.
Experiment [2] concerns the target DNA gyrase (Staphylococcus aureus) (UniProt P0A0K8+P20831). The experiment can be described thus: Inhibition of Staphylococcus aureus DNA gyrase assessed as reduction in enzyme-catalyzed supercoiling of relaxed circular pBR322 DNA at 100 uM by agarose gel electrophoresis. The experiment is classed as protein-complex assay. In outline: (§1)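 Recombinant S. aureus gyrase kit, 0.5 U enzyme, relaxed pBR322 (250 ng/μL) in 40 mM HEPES·KOH pH 7.6, 10 mM Mg acetate, 10 mM DTT, 2 mM ATP, 500 mM K glutamate, 0.5 mg/mL albumin; 37 °C, 30 min.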

The next experiment deals with DNA gyrase (Staphylococcus aureus, UniProt P0A0K8+P20831). Briefly: Inhibition of Staphylococcus aureus DNA gyrase assessed as reduction in enzyme-catalyzed supercoiling of relaxed circular pBR322 DNA by agarose gel electrophoresis. The experiment is classed as protein-complex assay. In outline:
as §1

The test system of experiment [3] is Staphylococcus aureus. The experiment can be described thus: Antimicrobial activity against vancomycin intermediate-resistant Staphylococcus aureus Mu50 incubated for 16 hrs by CLSI based method. In kind it is functional. The note with it: Mu50, 16 h.
The subject of experiment [4] is Staphylococcus aureus. Briefly: Antimicrobial activity against methicillin-resistant Staphylococcus aureus USA300-0114 incubated for 16 hrs by CLSI based method. In kind it is functional. The note with it: USA300-0114, 16 h.
For experiment [5], the target named is Voltage-gated inwardly rectifying potassium channel KCNH2 (Homo sapiens, UniProt Q12809).
Chain of Voltage-gated inwardly rectifying potassium channel KCNH2 (Q12809 whole entry): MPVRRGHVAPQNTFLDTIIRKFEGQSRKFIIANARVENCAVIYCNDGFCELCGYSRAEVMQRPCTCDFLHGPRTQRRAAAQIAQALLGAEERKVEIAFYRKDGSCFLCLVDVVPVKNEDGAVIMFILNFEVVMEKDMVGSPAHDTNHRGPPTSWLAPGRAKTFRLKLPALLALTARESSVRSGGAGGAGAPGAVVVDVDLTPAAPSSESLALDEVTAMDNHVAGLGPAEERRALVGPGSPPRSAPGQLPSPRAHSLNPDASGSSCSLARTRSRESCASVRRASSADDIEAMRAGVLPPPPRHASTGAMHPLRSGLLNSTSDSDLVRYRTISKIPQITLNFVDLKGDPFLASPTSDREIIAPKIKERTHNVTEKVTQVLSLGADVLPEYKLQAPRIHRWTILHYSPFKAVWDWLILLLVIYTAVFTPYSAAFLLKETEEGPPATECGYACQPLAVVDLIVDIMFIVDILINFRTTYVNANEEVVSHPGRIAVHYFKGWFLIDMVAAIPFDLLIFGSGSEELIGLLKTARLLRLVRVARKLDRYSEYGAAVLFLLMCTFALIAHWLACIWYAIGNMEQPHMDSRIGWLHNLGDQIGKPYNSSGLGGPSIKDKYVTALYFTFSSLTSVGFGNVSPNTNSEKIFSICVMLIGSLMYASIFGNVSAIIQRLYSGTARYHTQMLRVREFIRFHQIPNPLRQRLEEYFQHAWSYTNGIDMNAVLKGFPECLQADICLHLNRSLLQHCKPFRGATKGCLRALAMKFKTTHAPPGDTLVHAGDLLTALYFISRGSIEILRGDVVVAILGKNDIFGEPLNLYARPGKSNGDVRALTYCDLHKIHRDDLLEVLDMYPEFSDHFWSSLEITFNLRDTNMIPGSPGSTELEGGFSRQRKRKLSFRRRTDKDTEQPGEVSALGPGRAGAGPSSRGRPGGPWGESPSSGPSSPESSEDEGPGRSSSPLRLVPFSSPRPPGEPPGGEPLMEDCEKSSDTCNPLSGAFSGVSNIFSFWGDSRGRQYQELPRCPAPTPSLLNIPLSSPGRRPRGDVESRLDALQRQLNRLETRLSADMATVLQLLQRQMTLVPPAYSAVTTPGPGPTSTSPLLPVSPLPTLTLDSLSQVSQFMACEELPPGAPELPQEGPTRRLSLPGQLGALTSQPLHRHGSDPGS
Experiment [6] can be described thus: Inhibition of Staphylococcus aureus topoisomerase 4 assessed as reduction in decatenation of kDNA at 100 to 500 uM by gel electrophoresis method. In outline: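 Compounds were in DMSO, with water or DMSO as vehicle controls. Reactions were stopped with STEB plus chloroform:isoamyl alcohol and run on 1% agarose TAE gels stained with ethidium bromide. IC50 was taken from densitometry against reactions with and without enzyme.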

The subject of experiment [7] is Staphylococcus aureus. The experiment can be described thus: Antimicrobial activity against ciprofloxacin-resistant Staphylococcus aureus CRC61 incubated for 16 hrs by CLSI based method. The experiment is classed as functional. As to conditions: CRC61, 16 h.
In a further experiment the test system is Acinetobacter baumannii. Briefly: Antimicrobial activity against Acinetobacter baumannii 983709 incubated for 16 hrs by CLSI based method. In kind it is functional. As to conditions: Acinetobacter baumannii, 983709, 16 h.
Experiment [8] relates to Escherichia coli. Briefly: Antimicrobial activity against Escherichia coli 8314 incubated for 16 hrs by CLSI based method. In kind it is functional. The note with it: Escherichia coli, 8314, 16 h.
Experiment [9] deals with Escherichia coli. The experiment can be described thus: Antimicrobial activity against tolC and imp(-) containing Escherichia coli incubated for 16 hrs by CLSI based method. The experiment is classed as functional.
For experiment [10], the system named is Staphylococcus aureus. Briefly: Antimicrobial activity against vancomycin-resistant Staphylococcus aureus VRSA1 incubated for 16 hrs by CLSI based method. The experiment is classed as functional. As to conditions: VRSA1, 16 h.
In experiment [11] the target is T1, Ribonuclease J 2 (Staphylococcus aureus (strain COL)) (UniProt Q5HGF6).
T1 sequence (whole entry): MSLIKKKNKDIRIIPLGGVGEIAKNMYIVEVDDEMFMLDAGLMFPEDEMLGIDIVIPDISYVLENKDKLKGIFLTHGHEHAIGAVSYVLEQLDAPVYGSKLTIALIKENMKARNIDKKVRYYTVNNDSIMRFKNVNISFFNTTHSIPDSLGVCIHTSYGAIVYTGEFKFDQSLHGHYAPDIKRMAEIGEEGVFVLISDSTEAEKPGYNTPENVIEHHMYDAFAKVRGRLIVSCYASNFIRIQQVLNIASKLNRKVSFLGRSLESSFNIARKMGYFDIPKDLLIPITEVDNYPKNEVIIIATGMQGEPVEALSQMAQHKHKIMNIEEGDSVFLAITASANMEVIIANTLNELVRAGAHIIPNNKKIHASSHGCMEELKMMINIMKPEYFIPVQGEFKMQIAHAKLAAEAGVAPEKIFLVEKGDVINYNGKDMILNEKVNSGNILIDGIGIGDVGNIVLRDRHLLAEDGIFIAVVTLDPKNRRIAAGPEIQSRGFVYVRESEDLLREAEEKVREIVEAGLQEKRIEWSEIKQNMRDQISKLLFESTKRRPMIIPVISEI
The experiment can be described thus: Inhibition of Staphylococcus aureus RNAse J2.

Experiment [12] has as its target T2, Ribonuclease P protein component (Staphylococcus aureus (strain COL)) (UniProt Q5HCI2).
T2 sequence (whole entry): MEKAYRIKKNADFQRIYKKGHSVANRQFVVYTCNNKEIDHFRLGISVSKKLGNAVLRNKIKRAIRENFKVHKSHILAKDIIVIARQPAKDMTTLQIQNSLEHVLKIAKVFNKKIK
The experiment can be described thus: Inhibition of Staphylococcus aureus RnpA.

Experiment [13] has as its system Staphylococcus aureus. Briefly: Antimicrobial activity against Staphylococcus aureus UAMS1 incubated for 16 hrs by CLSI based method. In kind it is functional. As to conditions: UAMS1, 16 h.
The subject of experiment [14] is Staphylococcus aureus. The experiment can be described thus: Antimicrobial activity against Staphylococcus aureus U1 incubated for 16 hrs by CLSI based method. The note with it: U1, 16 h. The experiment is classed as functional.
Experiment [15] has as its system Mycobacterium tuberculosis. Briefly: Antimicrobial activity against Mycobacterium tuberculosis mc2 6020 incubated for 16 hrs by alamar blue assay. In kind it is functional. As to conditions: mc2 6020, 16 h.

≈ marks a conversion by molar mass, not a printed value. Calls of active or inactive are those of the source. The calls are words filed in the database; no cut-off is given here.

Chain of DNA gyrase (Staphylococcus aureus) (P0A0K8 2-644 limits assumed): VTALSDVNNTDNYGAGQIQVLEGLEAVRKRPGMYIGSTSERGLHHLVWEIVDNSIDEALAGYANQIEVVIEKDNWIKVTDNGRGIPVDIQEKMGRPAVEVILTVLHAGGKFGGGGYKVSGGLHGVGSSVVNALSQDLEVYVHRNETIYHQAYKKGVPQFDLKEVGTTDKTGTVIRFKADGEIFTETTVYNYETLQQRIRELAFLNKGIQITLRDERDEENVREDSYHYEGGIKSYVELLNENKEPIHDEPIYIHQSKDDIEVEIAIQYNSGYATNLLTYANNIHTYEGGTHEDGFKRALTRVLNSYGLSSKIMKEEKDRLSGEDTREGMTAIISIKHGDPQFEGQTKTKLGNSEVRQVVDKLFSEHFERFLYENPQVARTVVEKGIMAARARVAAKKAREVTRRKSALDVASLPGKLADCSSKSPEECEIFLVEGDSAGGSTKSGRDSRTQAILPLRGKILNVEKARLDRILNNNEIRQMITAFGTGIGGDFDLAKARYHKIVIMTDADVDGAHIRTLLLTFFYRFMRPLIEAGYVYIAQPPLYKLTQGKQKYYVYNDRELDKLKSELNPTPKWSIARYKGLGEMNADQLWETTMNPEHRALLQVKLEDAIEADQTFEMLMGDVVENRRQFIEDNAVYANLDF
Chain of DNA gyrase (Staphylococcus aureus) (P20831 whole entry partner): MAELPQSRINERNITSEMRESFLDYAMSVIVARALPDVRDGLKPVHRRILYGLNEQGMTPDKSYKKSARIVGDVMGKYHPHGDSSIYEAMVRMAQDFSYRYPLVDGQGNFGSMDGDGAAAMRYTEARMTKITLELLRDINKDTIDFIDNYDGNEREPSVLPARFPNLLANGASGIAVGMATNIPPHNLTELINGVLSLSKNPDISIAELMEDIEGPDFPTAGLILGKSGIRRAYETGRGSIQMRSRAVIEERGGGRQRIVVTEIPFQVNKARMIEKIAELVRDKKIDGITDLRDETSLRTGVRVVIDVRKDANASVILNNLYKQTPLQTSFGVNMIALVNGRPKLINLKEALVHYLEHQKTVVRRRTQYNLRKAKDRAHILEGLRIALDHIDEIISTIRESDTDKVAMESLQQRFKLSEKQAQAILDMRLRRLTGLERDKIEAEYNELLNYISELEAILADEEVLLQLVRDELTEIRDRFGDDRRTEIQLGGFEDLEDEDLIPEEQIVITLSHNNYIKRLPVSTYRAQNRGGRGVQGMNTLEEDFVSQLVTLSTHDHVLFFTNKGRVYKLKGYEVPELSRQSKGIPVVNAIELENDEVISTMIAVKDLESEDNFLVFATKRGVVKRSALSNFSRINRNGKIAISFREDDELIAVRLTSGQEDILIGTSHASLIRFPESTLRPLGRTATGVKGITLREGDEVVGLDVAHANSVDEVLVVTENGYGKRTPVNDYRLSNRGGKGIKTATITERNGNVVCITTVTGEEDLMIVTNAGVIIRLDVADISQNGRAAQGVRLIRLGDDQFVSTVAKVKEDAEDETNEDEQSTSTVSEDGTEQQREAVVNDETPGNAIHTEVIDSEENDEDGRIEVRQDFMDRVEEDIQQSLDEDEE
Chain of DNA gyrase (P0A0K8 whole entry): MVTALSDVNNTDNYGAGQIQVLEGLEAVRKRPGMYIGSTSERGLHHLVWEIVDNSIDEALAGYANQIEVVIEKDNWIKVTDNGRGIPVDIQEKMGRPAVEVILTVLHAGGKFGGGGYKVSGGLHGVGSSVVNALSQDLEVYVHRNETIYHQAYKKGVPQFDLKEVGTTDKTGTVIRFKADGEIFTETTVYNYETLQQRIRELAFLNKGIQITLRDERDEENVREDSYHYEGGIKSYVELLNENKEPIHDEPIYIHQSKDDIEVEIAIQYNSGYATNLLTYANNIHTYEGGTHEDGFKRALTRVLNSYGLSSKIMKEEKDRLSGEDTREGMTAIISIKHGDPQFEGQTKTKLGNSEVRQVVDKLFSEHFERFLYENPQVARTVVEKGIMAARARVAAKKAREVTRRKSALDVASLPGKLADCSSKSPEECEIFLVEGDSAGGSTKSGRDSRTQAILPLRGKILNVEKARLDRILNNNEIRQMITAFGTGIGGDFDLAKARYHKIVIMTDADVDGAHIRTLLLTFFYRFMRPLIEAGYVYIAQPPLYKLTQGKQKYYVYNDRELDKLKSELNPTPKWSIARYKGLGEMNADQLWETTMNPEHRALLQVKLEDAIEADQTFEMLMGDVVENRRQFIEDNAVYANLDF
Chain of DNA gyrase (P20831 whole entry): as the sequence (P20831 whole entry partner) above

The term MIC denotes the lowest concentration found to suppress growth. Read a low MIC as greater potency. Broadly, the IC50 is the concentration that gives 50% inhibition. Turning to `OC(c1ccccc1)(c1ccccc1)C1CCN(Cc2ccc(-c3ccccc3)cc2)CC1`, the MIC against Klebsiella pneumoniae is greater than 256 µg/mL; in the experiment on Enterococcus faecium, 8 µg/mL (≈ 18.5 µM); with Staphylococcus aureus [1], 4 µg/mL (≈ 9.23 µM); in the experiment on Staphylococcus aureus [3] it was 8 µg/mL (≈ 18.5 µM); against Staphylococcus aureus [4], 8 µg/mL (≈ 18.5 µM); against Staphylococcus aureus [7], 4 µg/mL (≈ 9.23 µM). Further, the MIC against Acinetobacter baumannii is greater than 256 µg/mL; in the experiment with Escherichia coli [8], greater than 256 µg/mL; with Escherichia coli [9], 2 µg/mL (≈ 4.61 µM); against Staphylococcus aureus [10], 8 µg/mL (≈ 18.5 µM). Moreover, in [2], the inhibition result is “Active”. For the same compound, the IC50 on DNA gyrase came to 125 µM; in experiment [5], 210 nM; in [6], 160 µM.

For `CC(C)(C)c1ccc(C(O)CCCN2CCC(C(O)(c3ccccc3)c3ccccc3)CC2)cc1` (centres undefined) [TERFENADINE], the inhibition result in experiment [11] and in [12] was “inactive” each time. Further, the half-inhibitory concentration (IC50) in [6] was found to be 206 µM.

Regarding `COc1ccc(C(O)CCCN2CCC(C(O)(c3ccccc3)c3ccccc3)CC2)cc1` (centres undefined), the IC50 on DNA gyrase is greater than 500 µM; in experiment [6], greater than 333 µM. In the experiment with Staphylococcus aureus [13], this compound yielded an MIC greater than 256 µg/mL.

On to `O=C(O)c1cn(C2CC2)c2cc(N3CCNCC3)c(F)cc2c1=O`, for which the inhibition entry in experiment [2] is “Active”.

For the compound `OC(CCCN1CCC(C(O)(c2ccccc2)c2ccccc2)CC1)c1ccc(F)cc1` (centres undefined), the IC50 was greater than 500 µM on DNA gyrase and greater than 333 µM in experiment [6]. This compound also gave an MIC in the experiment on Staphylococcus aureus [13] of 128 µg/mL (≈ 295 µM).

Turning to `CC(C)(C)c1cccc(CCN2CCC(C(O)(c3ccccc3)c3ccccc3)CC2)c1`, the IC50 on DNA gyrase was 93 µM; in experiment [6] it was greater than 333 µM. In addition, the MIC against Staphylococcus aureus [13] turned out to be 16 µg/mL (≈ 37.4 µM).

With `O=C(O)c1ccc(C(O)CCCN2CCC(C(O)(c3ccccc3)c3ccccc3)CC2)cc1` (centres undefined), the IC50 was greater than 500 µM on DNA gyrase and greater than 333 µM in experiment [6]. Moreover, in the experiment on Staphylococcus aureus [13], the MIC was greater than 256 µg/mL.

For `OC(c1ccccc1)(c1ccccc1)C1CCN(CCc2ccc(C(F)(F)F)cc2)CC1`, the values for the 50% inhibitory concentration (IC50) (on DNA gyrase; in experiment [6]) were 17 µM and greater than 333 µM, respectively. 16 µg/mL (≈ 36.4 µM) was the least that counted as inhibitory in the experiment with Staphylococcus aureus [13] (MIC).

With `OC(CCCN1CCC(C(O)(c2ccccc2)c2ccccc2)CC1)c1ccccc1` (centres undefined), the values for the IC50 (on DNA gyrase; in experiment [6]) were greater than 500 µM and greater than 333 µM, respectively. In the experiment with Staphylococcus aureus [13], the MIC was greater than 256 µg/mL.

Regarding `OC(c1ccccc1)(c1ccccc1)C1CCN(CCCOc2ccc(-c3ccccc3)cc2)CC1`, the MIC against Klebsiella pneumoniae was greater than 128 µg/mL; in the experiment with Staphylococcus aureus [1], 2 µg/mL (≈ 4.19 µM); with Staphylococcus aureus [14], 1 µg/mL (≈ 2.09 µM); against Staphylococcus aureus [13] it was 1 µg/mL (≈ 2.09 µM); against Acinetobacter baumannii, greater than 128 µg/mL; against Escherichia coli [8], greater than 128 µg/mL. Also, the MIC against Escherichia coli [9] stood at 4 µg/mL (≈ 8.37 µM); in experiment [15], 1 µg/mL (≈ 2.09 µM); in the experiment with Staphylococcus aureus [10], 2 µg/mL (≈ 4.19 µM). The inhibition entry in experiment [2] is “Active”. The results for the IC50 (on DNA gyrase; in experiment [5]; in experiment [6]) were 50 µM, 140 nM and 160 µM, respectively.

Regarding `Nc1ccc(CCN2CCC(C(O)(c3ccccc3)c3ccccc3)CC2)cc1`, the results for the IC50 (on DNA gyrase; in experiment [6]) were 93 µM and greater than 333 µM, respectively. In the experiment with Staphylococcus aureus [13], the MIC is greater than 256 µg/mL.

Regarding `OC(c1ccccc1)(c1ccccc1)C1CCN(CCc2ccc(-c3ccccc3)cc2)CC1`, the IC50 at DNA gyrase was 80 µM; in experiment [6] it was 133 µM. In the experiment on Staphylococcus aureus [13], this compound had an MIC of 8 µg/mL (≈ 17.9 µM).

Turning to `CC(C)(C)c1ccc(CCCN2CCC(C(O)(c3ccccc3)c3ccccc3)CC2)cc1`, the IC50 at DNA gyrase came to 93 µM; in experiment [6], 100 µM. Inhibition of growth with Staphylococcus aureus [13] (MIC) required 8 µg/mL (≈ 18.1 µM).

On to `CC(C)(C)c1ccc(C(O)CCCCN2CCC(C(O)(c3ccccc3)c3ccccc3)CC2)cc1` (centres undefined), for which the IC50 at DNA gyrase was determined as 100 µM; in [6], 133 µM. The compound further gave an MIC in the experiment on Staphylococcus aureus [13] of 16 µg/mL (≈ 32.9 µM).

`CC(C)(C)c1ccc(C(=O)N2CCC(C(O)(c3ccccc3)c3ccccc3)CC2)cc1`: the IC50 at DNA gyrase is 93 µM; in experiment [6], greater than 333 µM. Further, the MIC in the experiment on Staphylococcus aureus [13] was greater than 256 µg/mL.
